For 1 compound, Drug excretion and Drug metabolism results are on record in ChEMBL document CHEMBL3525967, “In vitro glucuronidation of the antibacterial triclocarban and its oxidative metabolites” (Drug Metab Dispos, 2012).

Series [1] can be described thus: Drug excretion in Swiss webster mouse urine assessed as 3'-O-glucuronide-triclocarban formation at 5 mg/kg, po by LC-MS analysis. It is filed as ADME, organism-based. Details: dose 5 mg/kg, route oral. The following applies: in vivo. Put shortly: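 Mice were housed two per metabolic cage, with blank urine collected over the 24 h before dosing. TCC was given by oral gavage as a 1 mg/mL solution in 20/80 DMSO/PEG400 (v/v) at 5 mg/kg. Urine was collected at 0-24 h and 24-48 h and analysed by online LC-MS. Values are the mean of two independent experiments.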

The nature of series [2]: Drug excretion in Sprague-Dawley rat urine assessed as 3'-O-glucuronide-triclocarban formation at 1 mg/kg, po by LC-MS analysis. In kind it is ADME, organism-based. More on the design: dose 1 mg/kg, route oral. As to conditions: in vivo.
A short description of series [3]: Drug excretion in Sprague-Dawley rat urine assessed as 2'-O-glucuronide-triclocarban formation at 1 mg/kg, po by LC-MS analysis. It is filed as ADME, organism-based. Details: dose 1 mg/kg, route oral. As to conditions: in vivo.
A further series deals with Liver microsome. Nature of the series: Drug metabolism in Sprague-Dawley rat liver microsomes assessed as N-glucuronide-triclocarban formation incubated for 5 mins prior to UDPGA addition measured after 5 to 30 mins by LC-UV analysis. It is filed as ADME. Put shortly: (§1)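 Microsomes or UGT Supersomes (5 µg protein) were held 15 min on ice with alamethicin in 100 mM potassium phosphate pH 7.4. TCC was added at 10 µM (2% DMSO) with 10 mM MgCl2 and 10 mM saccharolactone, pre-warmed 5 min at 37 °C, then started with UDPGA. Samples at 5, 10, 15 and 30 min were quenched in ACN. Product was read by LC-UV at 265 nm; rate came from regression over time, three incubations.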
On the technique in general: Liver microsomes are vesicles of endoplasmic reticulum, rich in cytochrome P450 enzymes.

Series [4] can be described thus: Drug metabolism in human kidney microsomes assessed as N'-glucuronide-triclocarban formation incubated for 5 mins prior to UDPGA addition measured after 30 mins by LC-UV-ESI-MS/MS analysis. It is filed as ADME. The following applies: 0.5 h. The essentials: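 Pooled human kidney or liver microsomes (liver: 25 mixed-gender donors), 5 µg protein, in 200 µL 100 mM potassium phosphate pH 7.4. Alamethicin pre-treated on ice 15 min. Final 10 µM TCC (2% DMSO), with 10 mM MgCl2 and 10 mM saccharolactone, preincubated 5 min at 37 °C. Started with UDPGA (20 mM stock). Sampled at 5, 10, 15 and 30 min into ACN containing 1 µM DCC internal standard.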

Series [5] concerns the target T1, UDP-glucuronosyltransferase 1A7 (Homo sapiens, UniProt Q9HAW7).
T1 sequence (Q9HAW7 whole entry): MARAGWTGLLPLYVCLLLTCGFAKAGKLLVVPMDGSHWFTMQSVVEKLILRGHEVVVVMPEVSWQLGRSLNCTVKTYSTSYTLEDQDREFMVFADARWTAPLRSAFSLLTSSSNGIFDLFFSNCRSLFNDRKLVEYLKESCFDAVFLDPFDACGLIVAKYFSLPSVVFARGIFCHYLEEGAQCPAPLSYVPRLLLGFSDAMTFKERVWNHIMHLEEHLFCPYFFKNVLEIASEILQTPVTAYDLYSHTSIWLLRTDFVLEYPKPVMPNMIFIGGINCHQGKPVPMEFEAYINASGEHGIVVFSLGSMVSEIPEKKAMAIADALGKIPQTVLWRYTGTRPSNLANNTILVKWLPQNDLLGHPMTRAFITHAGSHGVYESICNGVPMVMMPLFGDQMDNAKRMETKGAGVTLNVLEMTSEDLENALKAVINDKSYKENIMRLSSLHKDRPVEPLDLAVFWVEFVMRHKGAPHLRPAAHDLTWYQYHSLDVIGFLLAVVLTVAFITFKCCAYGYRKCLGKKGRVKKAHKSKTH
Nature of the series: Drug metabolism assessed as human UGT1A7-mediated N-glucuronide-triclocarban formation expressed in baculovirus infected insect sf9 cells incubated for 5 mins prior to UDPGA addition measured after 5 to 30 mins by LC-UV analysis. In kind it is ADME. The essentials:
as §1

Series [6] in a line: Drug metabolism in cynomolgus monkey liver microsomes assessed as N-glucuronide-triclocarban formation incubated for 5 mins prior to UDPGA addition measured after 5 to 30 mins by LC-UV analysis. It is filed as ADME, Macaca fascicularis. Put shortly:
as §1

In series [7] the target is T2, UDP-glucuronosyltransferase 1A6 (Homo sapiens, UniProt P19224).
T2 sequence (P19224 whole entry): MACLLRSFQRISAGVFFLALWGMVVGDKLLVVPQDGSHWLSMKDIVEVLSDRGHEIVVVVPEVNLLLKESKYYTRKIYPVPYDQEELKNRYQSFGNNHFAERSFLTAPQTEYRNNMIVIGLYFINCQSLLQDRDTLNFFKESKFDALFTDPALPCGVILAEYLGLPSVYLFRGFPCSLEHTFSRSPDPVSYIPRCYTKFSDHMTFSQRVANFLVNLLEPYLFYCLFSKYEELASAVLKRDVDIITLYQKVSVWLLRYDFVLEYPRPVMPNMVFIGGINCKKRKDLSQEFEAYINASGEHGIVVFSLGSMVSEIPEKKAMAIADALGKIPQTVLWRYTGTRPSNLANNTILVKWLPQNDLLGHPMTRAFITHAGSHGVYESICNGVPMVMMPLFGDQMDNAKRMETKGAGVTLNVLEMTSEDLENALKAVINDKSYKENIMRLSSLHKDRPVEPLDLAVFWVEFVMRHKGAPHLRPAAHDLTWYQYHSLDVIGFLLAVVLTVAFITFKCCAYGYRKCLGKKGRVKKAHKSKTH
Nature of the series: Drug metabolism assessed as human UGT1A6-mediated N'-glucuronide-triclocarban formation expressed in baculovirus infected insect sf9 cells incubated for 5 mins prior to UDPGA addition measured after 5 to 30 mins by LC-UV analysis. In kind it is ADME. The essentials: as §1

For series [8], the target named is T3, UDP-glucuronosyltransferase 1A1 (Homo sapiens, UniProt P22309).
T3 sequence (P22309 whole entry): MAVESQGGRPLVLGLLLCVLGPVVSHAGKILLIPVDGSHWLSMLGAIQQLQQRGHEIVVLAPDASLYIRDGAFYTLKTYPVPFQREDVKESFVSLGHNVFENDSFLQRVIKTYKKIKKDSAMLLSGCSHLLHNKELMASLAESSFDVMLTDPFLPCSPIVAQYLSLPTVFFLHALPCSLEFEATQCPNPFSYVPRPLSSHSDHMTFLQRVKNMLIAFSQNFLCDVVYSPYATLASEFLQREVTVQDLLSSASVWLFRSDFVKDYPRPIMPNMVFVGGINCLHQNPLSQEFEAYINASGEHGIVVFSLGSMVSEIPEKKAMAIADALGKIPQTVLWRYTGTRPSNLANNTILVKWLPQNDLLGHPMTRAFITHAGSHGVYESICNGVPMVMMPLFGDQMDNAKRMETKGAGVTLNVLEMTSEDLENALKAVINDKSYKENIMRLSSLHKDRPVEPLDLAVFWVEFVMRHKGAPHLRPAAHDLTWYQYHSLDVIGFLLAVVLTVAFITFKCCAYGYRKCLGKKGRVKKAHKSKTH
Nature of the series: Drug metabolism assessed as human UGT1A1-mediated N'-glucuronide-triclocarban formation expressed in baculovirus infected insect sf9 cells incubated for 5 mins prior to UDPGA addition measured after 5 to 30 mins by LC-UV analysis. In kind it is ADME. Put shortly:
as §1

The target in series [9] is T1, UDP-glucuronosyltransferase 1A7. Nature of the series: Drug metabolism assessed as human UGT1A7-mediated N'-glucuronide-triclocarban formation expressed in baculovirus infected insect sf9 cells incubated for 5 mins prior to UDPGA addition measured after 5 to 30 mins by LC-UV analysis. In kind it is ADME. The essentials: as §1

Turning to `O=C(Nc1ccc(Cl)cc1)Nc1ccc(Cl)c(Cl)c1` [TRICLOCARBAN], the Drug excretion entry in series [1], in series [2] and in [3] was “metabolite_detected” in each case. Besides, the Drug metabolism entry in the series on Liver microsome is “metabolite_not_detected”; in series [4], “metabolite_detected”; in series [5], “metabolite_not_detected”; in [6] it was “metabolite_not_detected”; in series [7], “metabolite_not_detected”; in [8], “metabolite_not_detected”. Moreover, in series [9], the Drug metabolism result is recorded as “metabolite_not_detected”.
